The values below come from PMC11480350 (Nature Communications, 2024).

Where a SMILES comes first, the peptide text is derived from it. Where no end group is shown, it is not given here. [ ]: non-standard residue; d: D form. The star is where a group is joined. pS = N[C@@H](COP(=O)(O)O)C(=O)O; Cbz = O=C(OCc1ccccc1)*

For one assay, the system named is SCMC. Put plainly: Strep pull-down of 14-3-3 paralogs. It counts as binding, mouse. Particulars: Strep-Tactin pull-down, purified SCMC and 14-3-3 paralogs, SDS-PAGE. The procedure, abridged: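 SCMC was expressed in Sf9 cells for 60 h at 27 °C: His-MATER 1–1059, Strep-TLE6 48–581, Strep-FLOPED 1–164, Strep-FILIA 1–124 or 1–256. It was purified by Ni-NTA, anion exchange and Superose 6. GST-14-3-3 paralogs came from E. coli, were 3C-cleaved, and went through anion exchange and Superdex 200. Proteins were mixed with SCMC or buffer control and captured on Strep-Tactin at 4 °C. Washes contained 0.5% NP-40 and elution used 50 mM biotin. Read-out was SDS-PAGE/immunoblot.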

Another assay concerns Mouse zygotes. As to the kind of experiment: Early embryonic development of zygotes with PKA inhibitor. Particulars: H89 20 μM, commencing from 72 h pHCGi. It counts as cell-based.
The next assay relates to mouse 14-3-3γ. Put plainly: 14-3-3γ degradation, immunoblotting in HEK-293F cells. In kind it is cell-based. For orientation: In western blotting, separated proteins are transferred to a membrane and probed.
The target of assay [1] is T1, 14-3-3γ (Mus musculus, UniProt P61982).
T1 sequence (P61982 1-247): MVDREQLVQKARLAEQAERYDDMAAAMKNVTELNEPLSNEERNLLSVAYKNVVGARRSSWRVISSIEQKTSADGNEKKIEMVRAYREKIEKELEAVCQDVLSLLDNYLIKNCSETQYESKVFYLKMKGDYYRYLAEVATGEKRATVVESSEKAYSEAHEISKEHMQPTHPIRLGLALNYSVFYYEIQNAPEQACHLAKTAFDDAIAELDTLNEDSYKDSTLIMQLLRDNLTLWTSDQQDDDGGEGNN
Put plainly: Isothermal titration calorimetry. In kind it is binding. The following applies: ITC, 25 °C, pH 7.5, 3 independent experiments. The procedure, abridged: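 Mouse 14-3-3γ was expressed in E. coli as a GST fusion and purified on glutathione resin. The tag was cut with 3C protease, then the protein was polished by anion exchange and Superdex 200. TLE6 phosphopeptides were titrated into 14-3-3γ (e.g., 1.3 mM peptide into 50 μM protein). Data were corrected for dilution heat and curve-fitted for Kd. Three independent titrations, mean ± S.D.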
In general terms: ITC needs no label: the signal is the heat of the interaction.

The target of assay [2] is 14-3-3γ (UniProt P61982). As to the kind of experiment: anti-Flag. The following applies: reference: wild-type TLE6.
Assay [3] addresses His-tagged 14-3-3γ (mouse) (UniProt P61982). Put plainly: ITC.

With “14-3-3γ: mouse 14-3-3 paralog γ (1–247 aa)”, in the assay with SCMC, the “binding to the SCMC” value is listed as “most potent binding partner”.

Consider `O=S(=O)(NCCNC/C=C/c1ccc(Br)cc1)c1cccc2cnccc12` [H89], for which, in the assay with Mouse zygotes, the “progression of early embryonic development” value is on record as “markedly retarded”.

Regarding `CC(C)C[C@@H](C=O)NC(=O)[C@H](CC(C)C)NC(=O)[C@H](CC(C)C)NC(=O)OCc1ccccc1` [MG132] (Cbz-Leu-Leu-Leu-aldehyde), the “decrease in the protein level of 14-3-3γ” value in the assay with mouse 14-3-3γ (MG132 20 μM with cycloheximide 100 μg/ml) is listed as “effectively rescued”.

Regarding `C[C@@H]1C[C@@H]([C@H](O)CC2CC(=O)NC(=O)C2)C(=O)[C@@H](C)C1` [cycloheximide], the “level of exogenous mouse 14-3-3γ” value in the assay on mouse 14-3-3γ (cycloheximide 100 μg/ml) was “gradually degraded”.

Take “TLE6 (133–144): wild-type TLE6 peptide, residues 133–144 (TRRRFLSESDEL)”: in the assay with 14-3-3γ [1], the “binding to 14-3-3γ (in words)” value is “cannot bind to 14-3-3γ”.

In the case of “TLE6 (203–214): wild-type TLE6 peptide, residues 203–214 (QPRHRNSLSDSA)”, the “binding to 14-3-3γ (in words)” value with 14-3-3γ [1] is reported as “cannot bind to 14-3-3γ”.

For the molecule “TLE6 (217–228) pS223: phosphopeptide of TLE6 residues 217–228 carrying phosphorylated Ser223 (FLIKSP[pS]ALLDY)”, the “binding to 14-3-3γ (in words)” value with 14-3-3γ [1] is listed as “cannot bind to 14-3-3γ”.

On to TLE6 (from UniProt Q9WVB3) S139A, for which, in the assay with 14-3-3γ [2] (sites S139), the “binding against the reference” value is recorded as “weaker”.

Regarding TLE6 (from UniProt Q9WVB3) S209A, the “binding against the reference” value with 14-3-3γ [2] (sites S209) is “weaker”.

Turning to TRRRFL[pS]ESDEL [TLE6 (133–144) pS139 phosphopeptide], the Kd in assay [3] turned out to be 55.8 µM.

As to QPRHRN[pS]LSDSA [TLE6 (203–214) pS209 phosphopeptide], in assay [3], the Kd worked out at 315 µM.

One may read the Kd as the concentration at which binding is half-saturated. Low values mean tighter binding, high ones weaker binding.
